The values that follow come from publication PMC3822732 (Journal of Cellular and Molecular Medicine, 2009).

Read-outs that look alike come from different tables or passages of the source.

For data set [1] the following is noted: cited from earlier work.
The next data set deals with LRP-1. The note with it: read-out: Affinity for LRP-1; in other cell types; cited from earlier work.
For a further data set, the system named is endothelial cells. In words: Endothelial cells exposed to Angiopep-2. The format is cell-based. The note with it: data not shown.
For data set [2] the following is noted: after in situ perfusion; cited from earlier work.
The conditions of data set [3]: in situ brain perfusion; cited from earlier work.
In data set [4] the test system is bovine brain capillary endothelial cell monolayers. The note with it: cited from earlier work.
The nature of data set [5]: Immunohistochemical detection of Angiopep-2 in brain with anti-Angiopep-2 pAb. The conditions noted are these: mice, 20 mg/kg tail vein, 60 min uptake, cold saline perfusion.
The next data set concerns RBE4 cells. Put plainly: [125I]-Angiopep-2 uptake assay in brain endothelial cells. The format is cell-based, rat. The note with it: [125I]-Angiopep-2 100 nM; poly-L-lysine 350 μg/ml, protamine 40 μg/ml. The procedure, abridged:
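RBE4 brain endothelial cells were grown on collagen I in α-MEM/Ham's F-12 (1:1) with 10% heat-inactivated FCS, G418 and bFGF, seeded at 5 × 10⁴ cells/well and fed 3 days. Subconfluent cells in Ringer/HEPES pH 7.4 took up the tracer for 2 min at 37°C with a polycation, ± unlabelled peptide. Cells were lysed in 0.3 M NaOH and gamma counted, with unlabelled-cell background subtracted, in quadruplicate.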

For data set [6], the target named is LRP-1 (Homo sapiens) (UniProt Q07954). The note with it: cited from earlier work.
For data set [7] the target is unchanged. The conditions noted are these: cited from earlier work. This is another data set of the same source.

Chain of LRP-1 (Homo sapiens) (Q07954 20-4544): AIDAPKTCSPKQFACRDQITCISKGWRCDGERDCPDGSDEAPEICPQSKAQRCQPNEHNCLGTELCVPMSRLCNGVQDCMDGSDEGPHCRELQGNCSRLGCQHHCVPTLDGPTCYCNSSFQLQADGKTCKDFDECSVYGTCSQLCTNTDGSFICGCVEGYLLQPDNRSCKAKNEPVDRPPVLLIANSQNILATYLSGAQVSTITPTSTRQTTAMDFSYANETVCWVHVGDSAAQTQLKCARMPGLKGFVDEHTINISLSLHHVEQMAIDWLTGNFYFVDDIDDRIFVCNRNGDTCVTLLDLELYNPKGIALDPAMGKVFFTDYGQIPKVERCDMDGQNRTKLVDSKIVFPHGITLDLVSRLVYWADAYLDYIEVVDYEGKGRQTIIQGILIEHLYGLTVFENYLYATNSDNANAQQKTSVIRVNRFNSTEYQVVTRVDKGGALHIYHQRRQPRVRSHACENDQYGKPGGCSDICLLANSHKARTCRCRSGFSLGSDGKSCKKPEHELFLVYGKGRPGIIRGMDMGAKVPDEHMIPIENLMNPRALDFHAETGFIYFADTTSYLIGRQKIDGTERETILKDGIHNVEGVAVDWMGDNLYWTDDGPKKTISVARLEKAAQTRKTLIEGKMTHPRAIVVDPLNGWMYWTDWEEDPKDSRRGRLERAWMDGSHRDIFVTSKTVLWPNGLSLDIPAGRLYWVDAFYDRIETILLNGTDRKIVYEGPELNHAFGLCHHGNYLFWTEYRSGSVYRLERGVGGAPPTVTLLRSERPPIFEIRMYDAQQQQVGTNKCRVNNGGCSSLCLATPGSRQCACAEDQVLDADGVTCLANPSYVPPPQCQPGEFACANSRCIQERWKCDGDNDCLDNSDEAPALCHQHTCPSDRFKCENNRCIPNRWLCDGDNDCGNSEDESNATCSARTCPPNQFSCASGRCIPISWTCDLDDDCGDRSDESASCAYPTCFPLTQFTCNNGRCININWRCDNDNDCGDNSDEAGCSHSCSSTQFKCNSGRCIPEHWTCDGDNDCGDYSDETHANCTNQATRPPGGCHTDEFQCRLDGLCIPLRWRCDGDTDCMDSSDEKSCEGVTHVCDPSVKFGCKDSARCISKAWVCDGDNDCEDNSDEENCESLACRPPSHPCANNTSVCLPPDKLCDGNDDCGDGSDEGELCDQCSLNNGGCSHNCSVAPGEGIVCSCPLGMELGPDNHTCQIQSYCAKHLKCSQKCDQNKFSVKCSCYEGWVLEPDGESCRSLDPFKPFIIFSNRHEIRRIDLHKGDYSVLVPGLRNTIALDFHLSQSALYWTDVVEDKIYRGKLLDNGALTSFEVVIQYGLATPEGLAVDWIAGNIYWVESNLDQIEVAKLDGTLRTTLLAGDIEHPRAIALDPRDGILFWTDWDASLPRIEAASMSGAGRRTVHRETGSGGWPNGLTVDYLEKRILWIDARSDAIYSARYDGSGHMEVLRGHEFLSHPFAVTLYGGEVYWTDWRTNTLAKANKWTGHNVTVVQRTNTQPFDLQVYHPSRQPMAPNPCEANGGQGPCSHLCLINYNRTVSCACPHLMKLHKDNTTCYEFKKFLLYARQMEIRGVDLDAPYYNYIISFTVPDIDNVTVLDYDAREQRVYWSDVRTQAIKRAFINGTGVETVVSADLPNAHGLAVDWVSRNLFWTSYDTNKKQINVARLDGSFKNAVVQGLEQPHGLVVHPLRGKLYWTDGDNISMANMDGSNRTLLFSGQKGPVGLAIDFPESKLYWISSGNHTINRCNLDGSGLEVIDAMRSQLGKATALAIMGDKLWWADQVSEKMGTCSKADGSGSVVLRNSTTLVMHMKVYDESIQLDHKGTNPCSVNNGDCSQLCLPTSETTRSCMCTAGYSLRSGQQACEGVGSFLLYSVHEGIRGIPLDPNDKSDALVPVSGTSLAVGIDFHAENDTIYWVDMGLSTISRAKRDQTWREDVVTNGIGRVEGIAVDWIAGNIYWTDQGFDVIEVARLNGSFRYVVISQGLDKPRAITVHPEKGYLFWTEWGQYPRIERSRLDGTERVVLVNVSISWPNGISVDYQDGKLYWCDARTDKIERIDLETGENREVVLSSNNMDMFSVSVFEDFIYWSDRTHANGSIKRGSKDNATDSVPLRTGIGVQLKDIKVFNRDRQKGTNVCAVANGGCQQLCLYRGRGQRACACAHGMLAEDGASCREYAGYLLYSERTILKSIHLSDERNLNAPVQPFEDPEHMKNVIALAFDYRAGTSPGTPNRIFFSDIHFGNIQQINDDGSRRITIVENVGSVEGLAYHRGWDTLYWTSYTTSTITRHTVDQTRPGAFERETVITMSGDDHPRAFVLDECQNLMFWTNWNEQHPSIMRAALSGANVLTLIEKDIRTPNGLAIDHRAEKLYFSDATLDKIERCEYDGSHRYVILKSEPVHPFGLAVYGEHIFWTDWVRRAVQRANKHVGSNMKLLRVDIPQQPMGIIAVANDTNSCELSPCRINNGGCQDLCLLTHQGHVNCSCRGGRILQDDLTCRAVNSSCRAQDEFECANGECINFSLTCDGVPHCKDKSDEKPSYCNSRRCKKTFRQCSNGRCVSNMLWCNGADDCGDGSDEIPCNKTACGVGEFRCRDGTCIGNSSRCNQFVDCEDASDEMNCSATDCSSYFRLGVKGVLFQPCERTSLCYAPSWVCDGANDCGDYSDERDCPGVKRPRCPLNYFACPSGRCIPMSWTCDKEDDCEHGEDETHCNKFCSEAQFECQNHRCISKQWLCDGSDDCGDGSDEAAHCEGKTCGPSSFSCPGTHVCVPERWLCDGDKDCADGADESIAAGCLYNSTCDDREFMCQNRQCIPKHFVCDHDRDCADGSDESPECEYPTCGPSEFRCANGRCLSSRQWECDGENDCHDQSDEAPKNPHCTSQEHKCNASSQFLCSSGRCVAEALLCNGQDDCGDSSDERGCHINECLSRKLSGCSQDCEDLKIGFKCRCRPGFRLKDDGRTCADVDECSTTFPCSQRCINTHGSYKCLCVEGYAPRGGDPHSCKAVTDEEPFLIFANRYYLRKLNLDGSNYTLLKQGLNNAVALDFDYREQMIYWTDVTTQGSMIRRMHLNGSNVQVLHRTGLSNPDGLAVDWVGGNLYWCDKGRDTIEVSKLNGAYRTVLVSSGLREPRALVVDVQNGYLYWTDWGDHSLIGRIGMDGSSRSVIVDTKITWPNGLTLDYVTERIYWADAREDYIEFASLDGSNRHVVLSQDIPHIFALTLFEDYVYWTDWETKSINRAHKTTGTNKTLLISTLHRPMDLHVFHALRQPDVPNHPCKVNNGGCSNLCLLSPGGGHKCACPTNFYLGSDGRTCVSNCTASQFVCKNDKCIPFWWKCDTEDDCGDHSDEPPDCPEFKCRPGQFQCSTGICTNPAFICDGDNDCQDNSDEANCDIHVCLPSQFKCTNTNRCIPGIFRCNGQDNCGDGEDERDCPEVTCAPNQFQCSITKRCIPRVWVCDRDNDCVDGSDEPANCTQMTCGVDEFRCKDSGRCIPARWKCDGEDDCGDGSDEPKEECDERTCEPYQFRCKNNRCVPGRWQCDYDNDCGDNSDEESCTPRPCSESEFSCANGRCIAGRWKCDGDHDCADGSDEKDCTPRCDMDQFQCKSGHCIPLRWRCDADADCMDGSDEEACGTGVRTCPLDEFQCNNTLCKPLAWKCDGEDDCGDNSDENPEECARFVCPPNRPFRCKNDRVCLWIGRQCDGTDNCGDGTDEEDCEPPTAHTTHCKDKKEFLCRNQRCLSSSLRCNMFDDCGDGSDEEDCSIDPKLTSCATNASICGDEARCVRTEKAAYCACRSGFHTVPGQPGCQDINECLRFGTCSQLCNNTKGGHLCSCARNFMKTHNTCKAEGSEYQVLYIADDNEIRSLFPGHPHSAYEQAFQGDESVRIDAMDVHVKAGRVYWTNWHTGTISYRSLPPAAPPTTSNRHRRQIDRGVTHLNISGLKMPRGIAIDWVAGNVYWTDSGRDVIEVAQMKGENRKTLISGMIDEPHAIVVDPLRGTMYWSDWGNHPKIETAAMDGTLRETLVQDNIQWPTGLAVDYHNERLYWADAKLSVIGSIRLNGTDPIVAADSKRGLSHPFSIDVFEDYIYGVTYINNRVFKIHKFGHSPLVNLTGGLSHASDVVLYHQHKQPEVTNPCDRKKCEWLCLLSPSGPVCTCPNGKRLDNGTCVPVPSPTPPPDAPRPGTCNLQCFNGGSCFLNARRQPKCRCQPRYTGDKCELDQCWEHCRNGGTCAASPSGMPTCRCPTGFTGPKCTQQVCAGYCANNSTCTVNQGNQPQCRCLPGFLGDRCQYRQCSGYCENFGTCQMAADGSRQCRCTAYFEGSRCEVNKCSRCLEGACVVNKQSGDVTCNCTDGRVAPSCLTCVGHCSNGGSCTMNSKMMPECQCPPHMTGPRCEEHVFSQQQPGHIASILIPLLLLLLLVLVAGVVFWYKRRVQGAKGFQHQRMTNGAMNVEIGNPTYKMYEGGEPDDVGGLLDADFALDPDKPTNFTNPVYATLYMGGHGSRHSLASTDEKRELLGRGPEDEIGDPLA
Chain of receptor-associated protein (RAP) (P30533 35-357): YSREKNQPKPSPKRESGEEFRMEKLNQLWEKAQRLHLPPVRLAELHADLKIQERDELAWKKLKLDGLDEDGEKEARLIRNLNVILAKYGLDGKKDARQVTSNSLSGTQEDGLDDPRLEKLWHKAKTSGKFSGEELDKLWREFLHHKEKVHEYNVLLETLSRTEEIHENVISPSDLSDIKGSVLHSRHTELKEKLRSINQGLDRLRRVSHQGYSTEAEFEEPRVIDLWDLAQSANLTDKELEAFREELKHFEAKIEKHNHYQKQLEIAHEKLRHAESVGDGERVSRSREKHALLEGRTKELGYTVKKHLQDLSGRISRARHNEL

For the substance Cy5.5, the “Passage of free dye across the BBB” value in data set [1] was “does not cross the BBB”.

Regarding “RAP: receptor-associated protein, an LRP ligand”, the Kd on LRP-1 was ~2 nM.

TFFYGGSRGKRNNFKTEEY [Angiopep-2]: the “Effect of exposure to Angiopep-2 on endothelial cells” value with endothelial cells is recorded as “unaffected”. The “Apparent distribution volume in brain parenchyma vs transferrin” value in data set [2] was “greater apparent distribution volume in brain parenchyma than transferrin”. Further, the “Permeability of the BBB to inulin in the presence of Angiopep-2” value in data set [3] is on record as “unaffected”. Moreover, in data set [4], the “In vitro BBB transcytosis” value is reported as “high BBB transcytosis in vitro”. Moreover, the “Immunohistochemical detection in brain after IV bolus injection” value in data set [5] is given as “present in the brain parenchyma”. TFFYGGSRGRRNNFRTEEY [Angiopep-7]: the “In vitro BBB transcytosis” value in [4] is on record as “did not exhibit in vitro transcytosis”.

In the case of poly-L-glutamine, the “Inhibition of [125I]-Angiopep-2 uptake into RBE4 cells” value (shortened to “Inhibition”) in the data set on RBE4 cells is on record as “unaffected”.

For poly-L-lysine, the “Inhibition” value with RBE4 cells is reported as 69%. With protamine, in the data set on RBE4 cells, the “Inhibition” value is recorded as 79%. In the case of “receptor-associated protein (RAP) (from UniProt P30533)”, the Kd with LRP-1 (Homo sapiens) [6] is 2 nM.

As for α2-macroglobulin (from UniProt P01023), in the data set with LRP-1 (Homo sapiens) [7], the Kd is 2 nM.

In the case of α2-macroglobulin: LRP-1 ligand, the Kd on LRP-1 is ~2 nM.
